# Assay outcomes from PubChem BioAssay.
# V1R ag counter: agonists of human V1a receptor, primary screen, counter-screen for OXTR agonist project, fluorescence, CHO-V1R cells | Fluo-8 calcium fluorescence, agonist mode; 0% DMSO, 100% 3 nM vasopressin | hit rate 0.25% among 320,000 | activation, % at 3 µM | Vasopressin V1a receptor (Homo sapiens), P37288;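 active means activation above the mean activation of all tested compounds plus 3 SD, per screening run, cut at about 20% in these data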;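 further: signal is peak over basal fluorescence ratio across a 100 second FLIPR read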
# TRPN1 ag: zebrafish TRPN1 channel agonists, primary screen, cell-based, HEK293, calcium fluorescence; transient receptor potential cation channel N1 (TRPN1/NompC), Danio rerio; HEK293 zebrafish TRPN1-YFP, Fluo-8 calcium fluorescence; 100% = response to 87 µM carbachol; activation, % at 3 µM; hit rate 0.18% among 220,000; AID 1424, 2008;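 active means activation above its plate's cutoff, the mean activation of test wells on that plate plus 3 SD, cut at about 19% in these data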;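 further: 0% = DMSO alone and 100% = 87 µM carbachol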
#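 Material: zebrafish TRPN1-YFP in HEK293 cells; Doses: single test compound dose, 3 µM nominal, 0.3% DMSO; Timing: dye loading 1 h at 37 °C, then 30 min room temperature; Technique: intracellular calcium fluorescence with Fluo-8; Benchmarks: high carbachol 87 µM, low DMSO alone.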
# TRPML3 ag: human TRPML3 channel agonists, primary screen, cell-based, HEK293 TRPML3-YFP, Fluo-8 calcium fluorescence, 3 µM. Mucolipin-3 (Homo sapiens), Q8TDD5. 100% = the carbachol control signal. activation, % at 3 µM. hit rate 0.29% among 220,000. AID 1448, 2008;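 active means activation above its plate's cutoff, the mean activation of the plate's test wells plus 3 SD, cut at about 12% in these data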;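 further: 0% = DMSO only wells and 100% = carbachol wells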
#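 system = HEK293 cells stably carrying human TRPML3-YFP | doses = one concentration, 3 µM nominal, 0.3% DMSO | timing = dye loading 1 h 37 °C then 30 min ambient, 125 s read | detection = Fluo-8 calcium dye fluorescence, ex 470-495, em 515-575 nm | benchmarks = high control carbachol 87 µM, low control DMSO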
# OXTR ag: human OXTR agonists, primary screen, fluorescence, CHO-OTR cells, Fluo-8 calcium. Oxytocin receptor (Homo sapiens), P30559. Fluo-8 calcium fluorescence; normalized: DMSO 0%, oxytocin 100%. activation, % at 3 µM. hit rate 0.32% among 320,000;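 active means activation above the mean of all tested compounds plus 3 SD, cutoff set per screening run, cut at about 20% in these data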;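 further: peak over basal fluorescence ratio from a 100 s FLIPR kinetic read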
# Target sequence (P30559 whole entry, looked up): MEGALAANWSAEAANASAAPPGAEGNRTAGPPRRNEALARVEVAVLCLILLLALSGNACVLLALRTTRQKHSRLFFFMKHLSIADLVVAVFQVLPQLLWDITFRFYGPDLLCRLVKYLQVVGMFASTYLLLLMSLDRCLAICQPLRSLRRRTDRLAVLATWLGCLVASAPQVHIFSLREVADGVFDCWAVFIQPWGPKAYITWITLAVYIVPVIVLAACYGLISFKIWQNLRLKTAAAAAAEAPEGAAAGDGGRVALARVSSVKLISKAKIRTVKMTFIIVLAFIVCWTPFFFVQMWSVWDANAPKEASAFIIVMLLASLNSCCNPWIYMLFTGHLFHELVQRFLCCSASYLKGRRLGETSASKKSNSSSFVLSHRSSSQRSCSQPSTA
# OXTR potentiate: human OXTR potentiators, primary screen, fluorescence, CHO-OTR cells, Fluo-8 calcium; Oxytocin receptor (Homo sapiens), P30559; Fluo-8 calcium fluorescence, potentiator mode; 0% = oxytocin EC15, 100% = EC100; activation, % at 3 µM; hit rate 0.061% among 320,000; AID 2445, 2010;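 active means activation above that plate's cutoff, the mean activation of tested compounds plus 3 SD, cut at about 6.6% in these data, passing the limit was not always enough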;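 further: 100% uses oxytocin at 75 nM as the full agonist control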
#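 System: human OTR in CHO cells; Also added: sub-maximal oxytocin, roughly EC15; Timing: compound 6 min at room temperature before oxytocin, 100 s read; Technique: Fluo-8 intracellular calcium fluorescence, ex 470-495, em 515-575 nm; Controls: oxytocin EC15 low and EC100 high; Replication: singlicate.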
# OXTR pot confirm: human OXTR potentiators, confirmation, fluorescence, CHO-OTR cells, triplicate | AID 434985, 2010 | shares compounds with OXTR potentiate | 180 tested, under 10 active | Fluo-8 calcium fluorescence, potentiation; scaled from low-dose to maximal oxytocin | activation, % at 3 µM;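 active means mean percent activation over triplicates above a cutoff set from solvent-only control plates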;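 further: compounds tested in the presence of an EC15 dose of oxytocin; 0% = EC15 oxytocin with DMSO and 100% = EC100 oxytocin with DMSO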
# * marks the source's active call; other numbers are inactive results; / = no result given. A selection: hits, their analogues and other compounds. The true share with any hit is near 0.58%.
SMILES,V1R ag counter,TRPN1 ag,TRPML3 ag,OXTR ag,OXTR potentiate,OXTR pot confirm
CC(=O)N1CCN(C(=O)C(Cc2c[nH]c3ccccc23)NC(=O)c2ccccc2Cl)CC1 (configuration not stated),0.5,/,/,1.5,15.2*,-5.7
O=C(c1ccccc1)N1CCN(S(=O)(=O)N2CCOCC2)CC1,1.2,1.1,1.0,2.0,14.1*,-1.8
CCOc1ccc(NC(=O)c2ccc3c(c2)N(Cc2ccc(F)cc2)C(=O)CS3=O)cc1 (configuration not stated),-0.8,2.1,-0.3,-0.6,12.4*,-2.6
O=S(=O)(c1ccc(S(=O)(=O)N2CCOCC2)cc1)N1CCCC1,2.1,0.5,-0.8,1.6,12.3*,-4.3
CSc1ccccc1NC(=O)NCCCl,1.0,0.0,0.8,-0.1,-4.8,/
COc1ccc(S(=O)(=O)Nc2cccnc2)cc1,-0.9,2.0,1.1,-0.4,-1.5,/
CC(C)CC1=NN2C(=N)/C(=C\c3coc4ccccc4c3=O)C(=O)N=C2S1,/,6.7,3.8,/,/,/
CCOC(=O)C1CN(S(=O)(=O)c2ccccc2)CCN1S(=O)(=O)c1ccccc1 (configuration not stated),-0.1,-0.4,2.1,-0.7,-5.6,/
Cc1cc(C)n(C(=O)C(C(=O)c2ccccc2)C(C)C)n1 (configuration not stated),0.4,-2.4,-0.2,-2.6,10.6*,0.6
CC1=C(C(=O)OC(C)C)C(c2cccs2)NC(=O)N1 (configuration not stated),-0.2,0.0,0.9,0.6,9.9*,-5.0
CC(C)c1c(C(=O)N/N=C/c2ccoc2)nnn1-c1nonc1N,1.4,/,/,2.7,-10.5,/
CC1C/C(=C/c2ccncc2)C(=O)/C(=C/c2ccncc2)C1 (configuration not stated),8.9,4.2,3.0,6.8,-6.9,/
CNC(=O)c1c(NC(=O)c2cc(-c3cc(C)c(C)cc3O)n[nH]2)sc2c1CCCC2,-0.1,2.4,0.1,1.2,6.6*,-9.6
COc1cc(SC)ccc1C(=O)NCCCOC(C)C,0.5,-1.2,0.2,-0.3,11.3*,-6.8
Cc1ccc(S(=O)(=O)c2nnn3c2nc(NCCCN2CCCC2=O)c2ccccc23)cc1C,3.1,/,/,0.9,-8.0,/
c1ccc(-c2noc(CSc3nc4ccccc4o3)n2)cc1,-1.5,-1.0,-0.3,-1.1,12.7*,-5.8
COc1cc(OC)cc(C(=O)NCC(=O)N2CCN(S(=O)(=O)c3ccccc3F)CC2)c1,0.3,/,/,0.9,13.7*,0.6
Cc1oc(-c2ccc(Cl)cc2)nc1CS(=O)CC(=O)NCc1ccco1 (configuration not stated),0.9,/,/,-0.7,7.9*,-8.3
N#C/C(=N\Nc1ccccc1)C(N)=S,7.5,4.8,2.4,5.3,-11.9,/
Cc1cc(NC(=O)COC(=O)[C@@H](NS(=O)(=O)c2ccccc2)C(C)C)no1,2.8,0.6,0.2,0.2,0.1,/
CCOc1ccc(-c2c(C(=O)N/N=C/c3ccc(O)cc3)nnn2-c2nonc2N)cc1,-0.2,0.9,0.7,0.4,9.6*,2.1
Cc1ccc(C(=O)OCN2C(=O)c3ccccc3C2=O)c(O)c1,0.3,/,/,0.3,5.2,/
CCC(CC)c1nnc(NC(=O)c2cc([N+](=O)[O-])ccc2N2CCOCC2)s1,1.1,/,/,2.0,-0.4,/
O=c1c2oc3nc4c(cc3c2ncn1CCCc1ccccc1)CCCC4,-1.5,2.0,0.8,-2.6,-4.7,/
O=S(=O)(NCC1CCCN(Cc2ccccc2O)C1)c1cccc2cccnc12 (configuration not stated),0.7,/,/,-0.2,-7.9,/
CC(=O)c1sc(NC(=O)C=C(C)C)nc1C,0.1,0.6,0.1,-0.4,9.1*,-8.8
